Screening data: PubChem, several laboratories
UCH37 DUB inh: blocks the human deubiquitinase UCH37. Q9Y5K5. purified proteasome/UCH37, Ub-AMC cleavage fluorescence. inhibition, % (concentration not given with the values). 330,000 tested, 0.33% active;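 active means mean inhibition over replicate wells above about 20%, limit read from the data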;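 further: 0% = compound-free wells with enzyme and 100% = wells lacking proteasome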
Target sequence (Q9Y5K5 whole entry, looked up): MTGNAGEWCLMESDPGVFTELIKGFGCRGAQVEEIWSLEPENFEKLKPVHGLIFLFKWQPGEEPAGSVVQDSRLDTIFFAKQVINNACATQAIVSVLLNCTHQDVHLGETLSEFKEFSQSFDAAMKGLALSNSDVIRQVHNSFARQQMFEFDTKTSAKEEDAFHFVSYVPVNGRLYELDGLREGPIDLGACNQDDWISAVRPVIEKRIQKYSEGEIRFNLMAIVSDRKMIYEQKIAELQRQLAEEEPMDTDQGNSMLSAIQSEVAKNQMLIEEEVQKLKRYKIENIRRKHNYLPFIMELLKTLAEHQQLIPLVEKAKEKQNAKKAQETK
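Test system – human UCH37 enzyme supplied as purified proteasome complex · Incubation – 30 min preincubation with enzyme, 25 min cleavage at room temperature · Detection – AMC fluorescence from Ub-AMC cleavage, excitation 355 nm, emission 460 nm · Benchmarks – no-proteasome wells (full inhibition) and compound-free wells (no inhibition)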
SUMO Mot1 rescue: SUMOylation pathway inhibition by Mot1-301 growth rescue; S. cerevisiae Mot1-301 growth rescue, ATP luminescence, 38.5C; percent above DMSO median, 100 means doubled; growth rescue, % at 18.8 µM; 320,000 tested, 1% active; AID 2716;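 active means every valid replicate shows activation above 250% relative to neutral control wells; inactive means the rest, any valid replicate at or below 250%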;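 further: OY570 slx delta 5 strain wells were the positive control but not used for scaling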
Cardiac RTF inh: cardiac RTF calcium desensitization | 340,000 tested, 0.12% active | IANBD-labeled cardiac RTF, Ca2+ fluorescence | AID 493244 | inhibition, % at 7.15 µM;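 active means inhibition above the mean inhibition of all tested compounds plus 3 SD, cut at about 17% in these data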;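 further: assay run at fixed EC70 calcium of 1.6 mM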
ARNT-TACC3 inh: disruptors of human ARNT/TACC3 interaction; Q9Y6A5; 390,000 tested, 0.66% active; inhibition, % at 9.99 µM; AlphaScreen His-ARNT PAS-B/GST-TACC3 binding, luminescence; TACC3 fragment carries E629A point mutation; AID 623870;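 active means mean inhibition of replicates at least 50% and at least half of replicates each reaching 50%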;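 further: 0% = complete ARNT plus TACC3 wells and 100% = ARNT alone without TACC3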
RTF Ca sens act: increases calcium sensitivity of human cardiac regulated thin filaments; P19429+P45379; IANBD-labeled TnC RTF fluorescence at EC20 calcium; 0% EC20 calcium, 100% full calcium; activation, % at 7.2 µM; 340,000 tested, 0.24% active; AID 493008;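 active means activation above the mean over all tested compounds plus 3 SD, cut at about 30% in these data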;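 further: rise in fluorescence read as greater calcium sensitivity of cardiac thin filaments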
Efflux pump mplx: inhibitors of Candida antifungal efflux pumps expressed in yeast; inhibition, % at 10 µM; S. cerevisiae Candida pump triplex, Nile Red efflux; 330,000 tested, 0.44% active;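 active means plate passing quality check with inhibition over a set limit, or well fluorescence over plate mean plus 4 SD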;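 further: Nile Red retained in pooled yeast measured as flow cytometry median fluorescence; 0% = buffer negative control and 100% = Enniatin B positive control; higher means more Nile Red kept so more efflux inhibition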
ARNT Alpha ctr-1: interferes with AlphaScreen signal, flagging false ARNT-TACC3 hits; 1,200 tested, 50% active; His-ARNT PASB-GST AlphaScreen artifact counter-screen, luminescence; AC50, µM (titrated, usually from 68 µM), without a hit: at the top dose activity change, negative = signal decrease; shares compounds with ARNT-TACC3 inh; AID 651705;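 active means every separate test run was called active for a drop in luminescence, with AC50 within twice the top valid dose, actives reach about 71 µM in these data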
ARNT Alpha ctr-2: AlphaScreen artifact flagged for ARNT-TACC3 inhibitors; shares compounds with ARNT-TACC3 inh; AID 720564; AC50, µM; 45 tested, 70% active; Dual-tagged His-ARNT PASB-GST AlphaScreen artifact counter-screen;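 active means luminescence drop, with half-maximal potency fitted within twice the sample's top valid dose, cut at about 70 µM in these data; inactive means the rest, including signal moving the wrong way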
Numbers without * were called inactive; . = no result shown; + = active, no number; [ ] = another dose, or the depositor's remark. Only some compounds are listed: those with a hit (about 2.1% of all), similar ones and a draw of the others.

SMILES	UCH37 DUB inh	SUMO Mot1 rescue	Cardiac RTF inh	ARNT-TACC3 inh	RTF Ca sens act	Efflux pump mplx	ARNT Alpha ctr-1	others
O=C(Cc1ccccc1)NC(c1ccco1)c1ccc2cccnc2c1O (centres undefined)	.	.	.	.	.	.	.	ARNT Alpha ctr-2=8.7*
CCC(=O)NC(C)c1cc(Cl)c2cccnc2c1O (centres undefined)	4	-24	4	61*	5	0	43µM*
Cc1ccc(S(=O)(=O)n2nc(C)c(C#N)c2N)cc1	-2	-3	6	67*	-5	0	2%
COc1cccc(C=NNC(=O)CCn2c3ccccc3c3ccccc32)c1	-1	.	.	.	.	.	.
C[C@H]1CCCCO[C@H](CN(C)C(=O)Nc2ccc(F)cc2)[C@@H](C)CN([C@@H](C)CO)C(=O)c2cc(NS(=O)(=O)c3ccc(Cl)cc3)ccc2O1	.	.	.	+	.	.	-36%[38 µM]
CN(Cc1cnc2nc(N)nc(N)c2n1)c1ccc(C(=O)NC(CCC(=O)O)C(=O)O)cc1 (centres undefined)	.	.	-7	15*	2	.	-23%
Cc1nn2c(nc1=O)NNC2(C)C(C)(C)C (centres undefined)	1	15	-1	64*	0	0	-3%
CCCN(CCC)c1nc(-c2ccccn2)nc2ccccc12	2	-28	-5	60*	-2	0	-31%
Cc1cc[n+](C(C)C(=O)c2ccc(-c3ccccc3)cc2)cc1 (centres undefined)	-2	37	-6	-1	-2	0	.
COc1ccc(C(=O)NN=Cc2sc(N3CCOCC3)nc2-c2ccccc2)cc1OC	3	.	.	.	.	.	.
COc1ccc(OC)c(C(O)=CC(=O)C(=O)Nc2cc(C)cc(C)c2)c1	0	.	.	.	.	.	.
COc1ccc(C=NNc2cc(C)nc(N3CCOCC3)n2)cc1OC	9	.	.	.	.	.	.
CC(CC(=O)Nc1ccc([N+](=O)[O-])cc1)=NNC(=O)c1ccccc1[N+](=O)[O-]	7	.	.	.	.	.	.
CCc1ccc(C(C)NC(=S)NC2CCCCC2)cc1 (centres undefined)	5	-14	6	10	0	0	.
O=C(Cc1ccc(F)cc1)NN=Cc1ccccn1	2	.	.	.	.	.	.
CC(=NN=c1sc2ccccc2n1C)c1ccccn1	7	.	.	.	.	.	.
CC(C)C(=O)NC(c1ccco1)c1ccc2cccnc2c1O (centres undefined)	-1	3	3	53*	-3	0	29µM*	ARNT Alpha ctr-2=9.4*
Cc1c(C=NNC(=O)c2ccc([N+](=O)[O-])cc2)cnn1C	5	.	.	.	.	.	.
COCCn1c(N)c(C(=O)NCc2cccs2)c2nc3ccccc3nc21	-487	280	-1	51*	1	0	-25%
COc1ccc(C(=O)Nc2nc3ccccc3[nH]2)cc1S(=O)(=O)N1CCOCC1	5	3	2	51*	0	0	-29%
CC12CCC(C(=O)O)(CC1=NO)C2(C)C (centres undefined)	4	.	.	.	.	.	.
COC(=O)c1sc(SC)c(S(=O)(=O)C(C)C)c1NN=C(C#N)S(=O)(=O)c1ccccn1	10	.	.	.	.	.	.
C=CCc1c(C)nc(C)nc1NN=Cc1ccc([N+](=O)[O-])cc1	16	.	.	.	.	.	.
Nc1ccc(C(=O)NN=Cc2ccc(OC(=O)c3ccccc3Cl)cc2)cc1	3	.	.	.	.	.	.
Cc1c(C(=O)N2CCCC2)c(S(=O)(=O)Nc2ccccc2)c(C)n1C	1	-2	-16	-1	8	0	.
Cc1[nH]n(-c2ccccc2)c(=O)c1/C=N/NC(=O)c1cccc(F)c1	.	-7	-13	58*	-8	0	43µM*
CCOC(=O)COc1c(C=NOC)cc(Cl)cc1OC	-2	.	.	.	.	.	.
